Assay results published in PMC4721220 (Expert opinion on investigational drugs, 2013).
Where a SMILES comes first, the peptide text is derived from it.

Columns and labels:
male or female rats = experiment: Behavioral safety; assay type: in vivo, rat
rats [1] = experiment: Pentylenetetrazole convulsant activity; assay type: in vivo, rat; conditions: single dose 500 mg/kg IV, 60 min following pentylenetetrazole administration
hERG channel = hERG channel (Homo sapiens, UniProt Q12809); experiment: hERG assay; assay type: cell-based; conditions: concentrations up to 5 mM
hERG channel, sequence (Q12809 whole entry): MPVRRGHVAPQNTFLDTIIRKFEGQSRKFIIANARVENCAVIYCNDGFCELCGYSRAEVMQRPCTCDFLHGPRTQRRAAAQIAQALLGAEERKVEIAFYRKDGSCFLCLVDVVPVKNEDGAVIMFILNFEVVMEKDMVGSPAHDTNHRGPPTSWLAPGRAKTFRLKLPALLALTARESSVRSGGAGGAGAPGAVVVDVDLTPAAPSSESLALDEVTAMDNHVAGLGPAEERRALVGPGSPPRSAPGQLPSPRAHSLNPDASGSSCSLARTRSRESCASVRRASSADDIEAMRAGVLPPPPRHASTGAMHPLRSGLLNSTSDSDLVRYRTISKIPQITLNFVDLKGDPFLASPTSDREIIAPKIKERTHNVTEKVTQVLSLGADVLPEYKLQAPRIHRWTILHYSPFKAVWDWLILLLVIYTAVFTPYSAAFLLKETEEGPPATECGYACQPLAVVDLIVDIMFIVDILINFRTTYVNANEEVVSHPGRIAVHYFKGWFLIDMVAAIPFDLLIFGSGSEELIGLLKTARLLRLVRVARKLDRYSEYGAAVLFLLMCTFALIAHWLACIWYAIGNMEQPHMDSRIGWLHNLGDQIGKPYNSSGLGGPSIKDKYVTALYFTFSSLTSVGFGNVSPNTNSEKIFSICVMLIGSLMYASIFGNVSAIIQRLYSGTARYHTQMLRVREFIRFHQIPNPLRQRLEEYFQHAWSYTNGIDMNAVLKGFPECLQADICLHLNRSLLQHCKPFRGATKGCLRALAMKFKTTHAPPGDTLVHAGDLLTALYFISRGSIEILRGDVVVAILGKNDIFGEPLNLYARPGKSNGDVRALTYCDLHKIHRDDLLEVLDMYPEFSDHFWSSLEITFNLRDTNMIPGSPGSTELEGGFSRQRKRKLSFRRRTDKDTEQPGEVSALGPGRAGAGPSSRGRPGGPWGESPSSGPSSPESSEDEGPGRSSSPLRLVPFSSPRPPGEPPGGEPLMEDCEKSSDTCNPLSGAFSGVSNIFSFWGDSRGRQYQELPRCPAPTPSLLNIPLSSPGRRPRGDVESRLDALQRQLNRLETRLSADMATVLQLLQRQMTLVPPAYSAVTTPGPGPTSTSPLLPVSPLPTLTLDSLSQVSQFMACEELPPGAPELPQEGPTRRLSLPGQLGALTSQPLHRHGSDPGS

[2] = test system: dog-isolated Purkinje fibers; experiment: Electrophysiology in dog-isolated Purkinje fibers; assay type: cell-based; conditions: concentrations up to 1 mM, the highest evaluated
[3] = test system: conscious instrumented dogs; experiment: Cardiovascular safety in conscious instrumented dogs; assay type: in vivo, dog; conditions: single IV bolus doses up to 500 mg/kg
conscious rats = experiment: Respiratory safety, plethysmography in conscious rats; assay type: in vivo, rat; conditions: single IV bolus dose up to 415 mg/kg, the highest dose evaluated
rats [4] = experiment: Single-dose IV toxicology study in rats; assay type: in vivo, rat
How it was run: (§1)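 Single IV doses up to 1000 mg/kg were given to rats and dogs. End-points were clinical observations, body weight, clinical chemistry, hematology, urinalysis, and gross and microscopic pathology.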

dogs [5] = experiment: Single-dose IV toxicology study in dogs; assay type: in vivo, dog
How it was run: as §1

rats [6] = experiment: 90-day twice-weekly IV repeated-dose study in rats; assay type: in vivo, rat; conditions: up to 300 mg/kg (highest evaluated)
dogs [7] = experiment: 90-day twice-weekly IV repeated-dose study in dogs; assay type: in vivo, dog; conditions: up to 200 mg/kg (highest evaluated)
mouse lymphoma = experiment: Mouse lymphoma assay; assay type: cell-based
mouse = experiment: Mouse micronucleus assay; conditions: in vivo
[8] = Compatibility with human blood, serum and plasma in vitro; conditions: concentrations up to 3 mg/ml in vitro
[9] = Plasma pharmacokinetics in rats; assay type: in vivo, rat
[10] = Plasma pharmacokinetics in dogs; assay type: in vivo, dog
[11] = Phase I safety and pharmacokinetics study in normal human volunteers; assay type: in vivo; conditions: for t1/2 initial / AUC(0-inf) / Cmax / clearance: plasma; for t1/2 initial: normal human volunteers, Mean ± SEM, n = 4; for Vd / AUC(0-inf) / Cmax / clearance: human, iv; for Vd: in vivo
How it was run: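 Normal volunteers received a single IV dose via the antecubital vein, over a dose range of 0.5–25 mg/kg. Plasma Cmax and AUC were determined, with n = 4 subjects per dose, reported as Mean ± SEM.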

[12] = test system: subjects with major depressive disorder; experiment: Phase IIa safety; assay type: in vivo, human
How it was run: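 Randomized, double-blind, placebo-controlled, parallel-group trial at 12 US centres (116 adults). Subjects had MDD by SCID and <25% response (ATRQ) to antidepressants in the current episode, followed by a 14-day antidepressant washout. Each received a single IV infusion over 3–15 min of normal saline or 1, 5, 10 or 30 mg/kg test compound. Subjects stayed ≥24 h in unit, with continuous ECG and pulse oximetry to 4 h, then follow-up visits.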

[13] = twice-weekly dosing for 3 months

**Q.** With `C[C@@H](O)[C@H](N)C(=O)N1CCC[C@H]1C(=O)N1CCC[C@H]1C(=O)N[C@H](C(N)=O)[C@@H](C)O` [GLYX-13] (H-TPPT-NH2) as the compound, how does the “hyperlocomotion (signal for psychotomimetic effects)” value (male or female rats; any dose evaluated) read?
**A.** The value was “did not induce hyperlocomotion”.

**Q.** What about the adverse behavioral responses (male or female rats; single doses up to 500 mg/kg IV, the highest dose evaluated, male or female rats) of the same compound?
**A.** The adverse behavioral responses was “No adverse behavioral responses”.

**Q.** And the motor coordination (male or female rats; up to 500 mg/kg IV, male or female rats)?
**A.** Its motor coordination is “did not affect motor coordination”.

**Q.** And the convulsant activity (rats [1])?
**A.** Its convulsant activity is “did not affect convulsant activity”.

**Q.** What about the “current through the hERG channel” value (hERG channel) of the same compound?
**A.** Its value is “did not affect current through the hERG channel”.

**Q.** What about the “electrophysiological parameters in Purkinje fibers” value [2] of the same compound?
**A.** The value was “did not significantly alter any of the electrophysiological parameters”.

**Q.** And the “heart rate, blood pressure, ECG parameters” value [3]?
**A.** Its value is “nor did GLYX-13 administered at single IV bolus doses up to 500 mg/kg affect heart rate, blood pressure, or any ECG parameter”.

**Q.** And the respiratory parameters (conscious rats)?
**A.** The respiratory parameters was “nor did GLYX-13 affect any respiratory parameter”.

**Q.** And the “tolerability, single doses” value (rats [4]; doses up to 500 mg/kg IV)?
**A.** The value was “well tolerated”.

**Q.** What about the “toxicology findings, single dose” value (rats [4]; doses up to 1000 mg/kg IV) of the same compound?
**A.** The value was “No observational, body weight, clinical chemistry, hematology, urinalysis, or gross or microscopic pathological signals were observed”.

**Q.** And the “tolerability, single doses” value (dogs [5]; doses up to 500 mg/kg IV)?
**A.** The value was “well tolerated”.

**Q.** What about the “toxicology findings, single dose” value (dogs [5]; doses up to 1000 mg/kg IV) of the same compound?
**A.** The value was “No observational, body weight, clinical chemistry, hematology, urinalysis, or gross or microscopic pathological signals were observed”.

**Q.** And the “tolerability, repeated dose” value (rats [6])?
**A.** The value was “well tolerated”.

**Q.** And the “tolerability, repeated dose” value (dogs [7])?
**A.** The value was “well tolerated”.

**Q.** And the Ames mutagenesis (Ames mutagenesis assay)?
**A.** Its Ames mutagenesis is “inactive”.

**Q.** What about the mouse lymphoma assay (mouse lymphoma) of the same compound?
**A.** Its mouse lymphoma assay is “inactive”.

**Q.** And the mouse micronucleus assay (mouse)?
**A.** The mouse micronucleus assay was “inactive”.

**Q.** And the “compatibility with human blood, serum, and plasma” value [8]?
**A.** Its value is “completely compatible”.

**Q.** And the plasma half-life ([9]; 30 – 300 mg/kg IV)?
**A.** The plasma half-life was 2 to 3 min.

**Q.** And the “half-life after repeated dosing” value [9, 13]?
**A.** Its value is “retained its short half-life”.

**Q.** What about the plasma half-life ([10]; 20 – 200 mg/kg IV) of the same compound?
**A.** The plasma half-life was 5 to 8 min.

**Q.** And the “half-life after repeated dosing” value [10, 13]?
**A.** Its value is “retained its short half-life”.

**Q.** What about the t1/2 initial ([11]; 1 mg/kg IV) of the same compound?
**A.** The t1/2 initial was 4.7 ± 0.5 min.

**Q.** What about the t1/2 initial ([11]; 5 mg/kg IV) of the same compound?
**A.** Its t1/2 initial is 7.4 ± 0.9 min.

**Q.** What about the t1/2 initial ([11]; 10 mg/kg IV) of the same compound?
**A.** The t1/2 initial was 9.0 ± 0.6 min.

**Q.** And the t1/2 initial ([11]; 20 mg/kg IV)?
**A.** The t1/2 initial was 14.0 ± 2.1 min.

**Q.** What about the “increase of Cmax with dose” value ([11]; dose range 0.5 – 10 mg/kg IV) of the same compound?
**A.** The value was “supralinearly”.

**Q.** What about the “increase of AUC with dose” value ([11]; dose range 0.5 – 25 mg/kg IV) of the same compound?
**A.** Its value is “supralinearly”.

**Q.** What about the “increase of Cmax with dose” value ([11]; dose range 10–25 mg/kg IV) of the same compound?
**A.** The value was “linearly”.

**Q.** What about the Vd ([11]; 1 mg/kg) of the same compound?
**A.** Its Vd is 0.17 ± 0.03 L/kg.

**Q.** And the Vd ([11]; 5 mg/kg)?
**A.** Its Vd is 0.31 ± 0.14 L/kg.

**Q.** And the Vd ([11]; 10 mg/kg)?
**A.** The Vd was 0.12 ± 0.01 L/kg.

**Q.** And the Vd ([11]; 20 mg/kg)?
**A.** The Vd was 0.1 ± 0.03 L/kg.

**Q.** What about the AUC(0-inf) ([11]; 1 mg/kg) of the same compound?
**A.** The AUC(0-inf) was 533 ng·h/mL.

**Q.** What about the Cmax ([11]; 1 mg/kg) of the same compound?
**A.** The Cmax was 5.2 ± 0.9 µg/mL.

**Q.** And the clearance ([11]; 1 mg/kg)?
**A.** The clearance was 33.7 mL/min/kg.

**Q.** And the AUC(0-inf) ([11]; 5 mg/kg)?
**A.** The AUC(0-inf) was 4800 ng·h/mL.

**Q.** And the Cmax ([11]; 5 mg/kg)?
**A.** Its Cmax is 26 ± 11 µg/mL.

**Q.** And the clearance ([11]; 5 mg/kg)?
**A.** The clearance was 34.8 mL/min/kg.

**Q.** What about the AUC(0-inf) ([11]; 10 mg/kg) of the same compound?
**A.** Its AUC(0-inf) is 19400 ng·h/mL.

**Q.** What about the Cmax ([11]; 10 mg/kg) of the same compound?
**A.** Its Cmax is 100 ± 21 µg/mL.

**Q.** What about the clearance ([11]; 10 mg/kg) of the same compound?
**A.** Its clearance is 9 mL/min/kg.

**Q.** What about the AUC(0-inf) ([11]; 20 mg/kg) of the same compound?
**A.** Its AUC(0-inf) is 67200 ng·h/mL.

**Q.** And the Cmax ([11]; 20 mg/kg)?
**A.** The Cmax was 182 ± 56 µg/mL.

**Q.** And the clearance ([11]; 20 mg/kg)?
**A.** The clearance was 5 mL/min/kg.

**Q.** And the “suicidality (Columbia-Suicide Severity Rating Scale)” value ([12]; 14- or 28-day course of observation following dosing)?
**A.** The value was “did not cause any increase in suicidality”.

**Q.** What about the “BPRS+ score (psychotomimetic effects)” value ([12]; any time following dosing) of the same compound?
**A.** The value was “did not increase BPRS+ score”.

**Q.** And the “treatment-related serious adverse events” value ([12]; single IV dose 1, 5, 10 or 30 mg/kg)?
**A.** Its value is “No treatment-related serious adverse events”.
